Reference: ChEMBL document CHEMBL5705889, “Novel mutant-selective EGFR kinase inhibitors against EGFR T790M” (Nature, 2009)
pIC50, pKd: −log10 of the molar value. Activity calls are given as the source filed them. The calls are words filed in the database; no cut-off is given here.

Legend:
NCI-H3255 = experiment: Antiproliferative activity against human NCI-H3255 cells harboring EGFR L858R mutant assessed as inhibition of cell growth incubated for 72 hrs by MTS assay; assay type: functional, cell-based; details: NCI-H3255, 72 h
cells = assay type: functional, cell-based; details: Homo sapiens, NCI-H1781, 72 h
BaF3 [1] = experiment: cells; assay type: functional, cell-based; details: Mus musculus, BaF3, 72 h
[2] = target: Mitogen-activated protein kinase; ERK1/ERK2 (Homo sapiens) (UniProt P27361+P28482); experiment: Inhibition of ERK1/2 phosphorylation in human NCI-H1975 cells at 0.01 to 1.0 uM incubated for 16 hrs by immunoblot analysis; assay type: cell-based; details: dose 0.01-1 µM
Sequence of Mitogen-activated protein kinase; ERK1/ERK2 (Homo sapiens) (P27361 whole entry, looked up): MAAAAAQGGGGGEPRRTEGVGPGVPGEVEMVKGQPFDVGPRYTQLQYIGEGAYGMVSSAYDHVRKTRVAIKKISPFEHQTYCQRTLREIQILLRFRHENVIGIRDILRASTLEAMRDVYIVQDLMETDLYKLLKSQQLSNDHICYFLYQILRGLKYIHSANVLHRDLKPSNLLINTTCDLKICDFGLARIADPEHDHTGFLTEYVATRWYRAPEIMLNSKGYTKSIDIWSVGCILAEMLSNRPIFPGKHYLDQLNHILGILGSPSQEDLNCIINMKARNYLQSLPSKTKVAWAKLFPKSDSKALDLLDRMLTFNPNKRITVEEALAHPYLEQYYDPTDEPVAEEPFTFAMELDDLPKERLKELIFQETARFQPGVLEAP
Sequence of Mitogen-activated protein kinase; ERK1/ERK2 (Homo sapiens) (P28482 whole entry, looked up): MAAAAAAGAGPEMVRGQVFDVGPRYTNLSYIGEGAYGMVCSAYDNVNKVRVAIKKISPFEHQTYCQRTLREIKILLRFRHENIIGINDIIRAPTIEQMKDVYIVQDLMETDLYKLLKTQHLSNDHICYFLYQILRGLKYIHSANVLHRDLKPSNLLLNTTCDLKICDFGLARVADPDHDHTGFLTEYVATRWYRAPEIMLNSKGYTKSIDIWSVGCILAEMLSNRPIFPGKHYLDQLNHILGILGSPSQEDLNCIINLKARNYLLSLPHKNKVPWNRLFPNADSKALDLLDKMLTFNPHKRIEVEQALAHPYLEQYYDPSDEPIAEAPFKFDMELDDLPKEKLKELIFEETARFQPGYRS

[3] = target: ALK tyrosine kinase receptor (Homo sapiens, UniProt Q9UM73); experiment: Binding affinity of ALK (unknown origin) assessed as dissociation constant
Sequence of ALK tyrosine kinase receptor (Q9UM73 whole entry): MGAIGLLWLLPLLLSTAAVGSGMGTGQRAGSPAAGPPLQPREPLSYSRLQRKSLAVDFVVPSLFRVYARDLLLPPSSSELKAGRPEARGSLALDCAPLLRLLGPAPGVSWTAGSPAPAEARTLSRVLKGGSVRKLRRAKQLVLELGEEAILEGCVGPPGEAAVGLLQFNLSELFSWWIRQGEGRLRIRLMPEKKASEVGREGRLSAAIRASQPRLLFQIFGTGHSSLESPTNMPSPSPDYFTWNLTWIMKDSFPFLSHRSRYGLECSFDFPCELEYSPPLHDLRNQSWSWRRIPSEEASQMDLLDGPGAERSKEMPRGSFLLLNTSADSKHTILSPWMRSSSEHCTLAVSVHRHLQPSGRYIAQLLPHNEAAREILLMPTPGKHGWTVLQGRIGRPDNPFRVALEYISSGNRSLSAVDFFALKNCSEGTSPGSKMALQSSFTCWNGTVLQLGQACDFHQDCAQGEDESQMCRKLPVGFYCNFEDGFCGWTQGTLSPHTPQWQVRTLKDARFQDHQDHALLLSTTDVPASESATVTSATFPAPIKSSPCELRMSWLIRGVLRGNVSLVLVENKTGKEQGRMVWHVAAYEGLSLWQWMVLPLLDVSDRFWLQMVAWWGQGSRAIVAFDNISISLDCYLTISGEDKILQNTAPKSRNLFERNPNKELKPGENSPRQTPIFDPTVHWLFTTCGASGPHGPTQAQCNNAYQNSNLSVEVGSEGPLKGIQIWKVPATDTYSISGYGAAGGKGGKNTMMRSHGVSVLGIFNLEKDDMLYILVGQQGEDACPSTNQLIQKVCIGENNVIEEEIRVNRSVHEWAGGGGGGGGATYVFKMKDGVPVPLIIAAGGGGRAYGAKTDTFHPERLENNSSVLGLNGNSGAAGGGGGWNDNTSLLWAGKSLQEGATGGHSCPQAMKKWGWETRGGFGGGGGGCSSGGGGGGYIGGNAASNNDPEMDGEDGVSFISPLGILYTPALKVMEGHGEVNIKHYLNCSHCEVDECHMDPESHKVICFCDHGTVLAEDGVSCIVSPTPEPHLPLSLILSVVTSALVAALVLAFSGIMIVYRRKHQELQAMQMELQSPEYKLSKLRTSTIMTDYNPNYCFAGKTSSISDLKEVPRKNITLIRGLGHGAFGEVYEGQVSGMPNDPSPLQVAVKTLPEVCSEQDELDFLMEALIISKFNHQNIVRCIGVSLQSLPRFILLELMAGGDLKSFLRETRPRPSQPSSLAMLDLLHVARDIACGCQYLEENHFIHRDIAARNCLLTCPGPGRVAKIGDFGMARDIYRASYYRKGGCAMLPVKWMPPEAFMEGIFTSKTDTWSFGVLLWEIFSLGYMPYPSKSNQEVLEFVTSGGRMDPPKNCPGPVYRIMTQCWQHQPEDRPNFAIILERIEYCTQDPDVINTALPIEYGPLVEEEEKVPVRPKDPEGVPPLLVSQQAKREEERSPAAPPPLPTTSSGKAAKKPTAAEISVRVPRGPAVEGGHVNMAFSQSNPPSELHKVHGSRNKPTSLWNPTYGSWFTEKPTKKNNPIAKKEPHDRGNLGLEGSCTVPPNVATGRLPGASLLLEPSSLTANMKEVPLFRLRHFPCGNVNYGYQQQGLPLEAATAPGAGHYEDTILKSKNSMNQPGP

[4] = target: NUAK family SNF1-like kinase 1 (Homo sapiens, UniProt O60285); experiment: Binding affinity to ARK5 (unknown origin) assessed as dissociation constant
Sequence of NUAK family SNF1-like kinase 1 (O60285 whole entry): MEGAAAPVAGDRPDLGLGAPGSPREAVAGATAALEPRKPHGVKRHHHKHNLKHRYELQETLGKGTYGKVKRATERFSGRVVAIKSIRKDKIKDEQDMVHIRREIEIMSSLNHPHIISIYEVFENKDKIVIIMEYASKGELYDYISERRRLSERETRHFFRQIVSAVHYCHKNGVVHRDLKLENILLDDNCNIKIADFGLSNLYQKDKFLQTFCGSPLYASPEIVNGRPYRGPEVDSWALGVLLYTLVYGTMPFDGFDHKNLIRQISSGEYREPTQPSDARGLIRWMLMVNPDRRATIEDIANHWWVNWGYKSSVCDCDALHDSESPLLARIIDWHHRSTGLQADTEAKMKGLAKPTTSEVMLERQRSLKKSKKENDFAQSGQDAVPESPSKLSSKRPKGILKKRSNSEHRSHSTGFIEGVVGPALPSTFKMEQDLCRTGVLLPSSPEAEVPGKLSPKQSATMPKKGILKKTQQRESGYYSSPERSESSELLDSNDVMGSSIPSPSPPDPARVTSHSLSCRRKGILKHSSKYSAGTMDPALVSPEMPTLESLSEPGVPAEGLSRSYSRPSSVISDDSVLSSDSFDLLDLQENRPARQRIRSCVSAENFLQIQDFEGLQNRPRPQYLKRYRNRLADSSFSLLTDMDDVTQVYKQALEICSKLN

Focal adhesion kinase 1 = Focal adhesion kinase 1 (Homo sapiens, UniProt Q05397); experiment: Binding affinity to FAK (unknown origin) assessed as dissociation constant
Sequence of Focal adhesion kinase 1 (Q05397 whole entry): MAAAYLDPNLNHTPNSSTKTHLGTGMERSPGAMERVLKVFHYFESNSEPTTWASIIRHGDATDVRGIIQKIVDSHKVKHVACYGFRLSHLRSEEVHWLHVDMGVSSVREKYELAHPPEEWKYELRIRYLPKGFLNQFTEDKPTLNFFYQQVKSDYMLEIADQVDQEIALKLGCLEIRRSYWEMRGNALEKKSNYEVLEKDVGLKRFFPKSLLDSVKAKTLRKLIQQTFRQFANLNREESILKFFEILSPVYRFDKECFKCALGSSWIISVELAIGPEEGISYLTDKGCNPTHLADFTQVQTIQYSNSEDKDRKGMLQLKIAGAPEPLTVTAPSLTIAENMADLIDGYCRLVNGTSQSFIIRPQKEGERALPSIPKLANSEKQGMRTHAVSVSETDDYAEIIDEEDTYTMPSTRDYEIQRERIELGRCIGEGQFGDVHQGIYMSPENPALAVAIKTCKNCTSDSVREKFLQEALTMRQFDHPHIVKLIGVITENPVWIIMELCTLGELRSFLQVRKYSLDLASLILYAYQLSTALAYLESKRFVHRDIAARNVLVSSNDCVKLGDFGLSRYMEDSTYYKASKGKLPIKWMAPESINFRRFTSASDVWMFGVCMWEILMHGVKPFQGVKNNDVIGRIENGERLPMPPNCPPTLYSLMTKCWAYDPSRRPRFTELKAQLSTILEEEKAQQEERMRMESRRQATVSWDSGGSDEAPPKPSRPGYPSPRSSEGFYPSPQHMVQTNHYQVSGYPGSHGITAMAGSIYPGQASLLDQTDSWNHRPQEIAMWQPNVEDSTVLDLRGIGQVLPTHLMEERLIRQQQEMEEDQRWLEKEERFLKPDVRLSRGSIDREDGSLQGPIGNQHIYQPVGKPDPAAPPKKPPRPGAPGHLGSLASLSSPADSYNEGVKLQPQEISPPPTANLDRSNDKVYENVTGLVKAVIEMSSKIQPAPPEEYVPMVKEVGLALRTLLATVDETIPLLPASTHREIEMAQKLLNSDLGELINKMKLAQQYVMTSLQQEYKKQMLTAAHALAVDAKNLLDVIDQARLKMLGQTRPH

[5] = target: NUAK family SNF1-like kinase 2 (Homo sapiens, UniProt Q9H093); experiment: Binding affinity to SNARK (unknown origin) assessed as dissociation constant
Sequence of NUAK family SNF1-like kinase 2 (Q9H093 whole entry, the tested form may be a part): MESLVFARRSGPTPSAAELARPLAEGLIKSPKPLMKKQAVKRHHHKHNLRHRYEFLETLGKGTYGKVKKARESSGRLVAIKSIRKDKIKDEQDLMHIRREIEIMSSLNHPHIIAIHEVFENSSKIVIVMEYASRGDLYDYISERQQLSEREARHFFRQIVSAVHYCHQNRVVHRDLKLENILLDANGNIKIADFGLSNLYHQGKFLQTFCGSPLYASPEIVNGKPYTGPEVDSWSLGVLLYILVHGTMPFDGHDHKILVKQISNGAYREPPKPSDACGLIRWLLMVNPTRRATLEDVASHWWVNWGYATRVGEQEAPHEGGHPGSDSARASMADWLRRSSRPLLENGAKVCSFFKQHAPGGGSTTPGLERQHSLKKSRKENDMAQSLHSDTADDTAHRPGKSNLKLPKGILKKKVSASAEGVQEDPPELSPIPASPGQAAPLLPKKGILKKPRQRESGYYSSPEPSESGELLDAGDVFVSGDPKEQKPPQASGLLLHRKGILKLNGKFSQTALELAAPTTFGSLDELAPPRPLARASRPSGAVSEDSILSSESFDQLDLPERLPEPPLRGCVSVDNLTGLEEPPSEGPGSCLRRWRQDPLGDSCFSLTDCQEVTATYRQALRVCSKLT

[6] = target: Tyrosine-protein kinase JAK2 (Homo sapiens, UniProt O60674); experiment: Inhibition of TEL fused JAK2 (unknown origin) transformed in mouse BaF3 cells; assay type: cell-based
[7] = Cmax in mouse at 10 mg/kg, po administered as single dose; assay type: ADME, organism-based; details: in vivo
[8] = Drug concentration in mouse plasma at 1 mg/kg, iv administered as single dose and measured after 4 hrs; assay type: ADME, organism-based
[9] = Drug concentration in mouse plasma at 10 mg/kg, po administered as single dose and measured after 6 hrs; assay type: ADME, organism-based
[10] = Toxicity in mouse harboring EGFR del E746_A750/T790M mutant assessed as effect on body weight at 25 mg/kg administered via gavage for 2 weeks; assay type: organism-based; details: in vivo, po, 336 h
Procedure, shortened: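 Inducible bitransgenic tumor mice gavaged daily, 25 mg/kg, vehicle NMP (10% 1-methyl-2-pyrrolidinone, 90% PEG-300), compared against vehicle-treated mice; weight, serum creatine and total white blood cell count monitored during the study.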

Mus musculus [11] = experiment: In vivo inhibition of ERK1/2 phosphorylation in transgenic mouse harboring EGFR del E746_A750/T790M mutant at 2.5 to 25 mg/kg administered as two doses separated by 16 hours by immunoblot analysis; assay type: functional, organism-based; details: dose 2.5-25 mg/kg
Procedure, shortened: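 Transgenic mice gavaged with compound in 10% 1-methyl-2-pyrrolidinone:90% PEG-300 vehicle; phosphorylation assessed in tissue by immunoblotting per standard protocols.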

Mus musculus [12] = experiment: In vivo antitumor activity in transgenic mouse harboring EGFR delE746_A750/T790M mutant assessed as increase in TUNEL positive cells at 25 mg/kg administered via gavage for 2 weeks by immunohistochemical analysis; assay type: functional, organism-based
Procedure, shortened: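 Transgenic EGFR T790M mutant mice were given daily gavage at 25mg/kg in 10% 1-methyl-2-pyrrolidinone:90% PEG-300 vehicle, alongside vehicle-alone controls. Tumor tissue was immunostained by standard protocols, and TUNEL-positive and Ki67-positive cells were counted.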

Mus musculus [13] = experiment: Invivo antitumor activity in transgenic mouse harboring EGFR del19/T790M mutant assessed as reduction in nodule remnants in tumor at 25 mg/kg administered via gavage for 2 weeks by H&E staining based analysis; assay type: functional, organism-based
Procedure, shortened: (§1)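 EGFR-TL (L858R/T790M) or exon19 deletion-T790M (TD) inducible bitransgenic mice dosed by oral gavage daily at 25 mg/kg; vehicle 10% 1-methyl-2-pyrrolidinone:90% PEG-300. Tumors followed by MRI; lung histology by standard protocols.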

Mus musculus [14] = experiment: Invivo antitumor activity in transgenic mouse harboring EGFR L858R/T790M mutant assessed as reduction in small residual nodules in tumor at 25 mg/kg administered via gavage for 2 weeks by H&E staining based analysis; assay type: functional, organism-based; procedure, shortened: as §1
Mus musculus [15] = experiment: Invivo antitumor activity in transgenic mouse harboring EGFR L858R/T790M mutant assessed as reduction in nodule remnants in tumor at 25 mg/kg administered via gavage for 2 weeks by H&E staining based analysis; assay type: functional, organism-based; procedure, shortened: as §1
BaF3 [16] = experiment: Prevention of EGFR T790M mutant development in mouse BaF3 cells harboring L858R mutant assessed as reduction in resistant clones with T790M mutant at 0.001 to 1 uM; assay type: functional, cell-based; details: dose 0.001-1 µM
Procedure, shortened: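 Ba/F3 cells with EGFR L858R or delE746_A750 mutagenized with N-ethyl-N-nitrosourea, then expanded in 100 nM or 1 μM inhibitor; resistant clones isolated and characterized for EGFR T790M.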

- pIC50 (NCI-H3255): 7.05
- pIC50 (cells): 5.82
- pIC50 (BaF3 [1]): < 5.48
- inhibition [2]: Active
- pKd [3]: 6.52
- pKd [4]: 7.04
- pKd (Focal adhesion kinase 1): 7.11
- pKd [5]: 8.00
- pIC50 [6]: 5.42
- Cmax [7]: 429 ng/mL
- concentration at 4 h [8]: 49.1 ng/mL
- concentration at 6 h [9]: 140 ng/mL
Compound: C=CC(=O)Nc1cccc(Oc2nc(Nc3ccc(N4CCN(C)CC4)cc3OC)ncc2Cl)c1
- Activity [10]: Non-Toxic
- inhibition (Mus musculus [11]): Active
- Activity (Mus musculus [12]): Active
- Activity (Mus musculus [13]): Active
- Activity (Mus musculus [14]): Active
- Activity (Mus musculus [15]): Active
- Activity (BaF3 [16]): Active
